Results reported in ChEMBL document CHEMBL1138853, “Synthesis and antituberculosis activity of a novel series of optically active 6-nitro-2,3-dihydroimidazo[2,1-b]oxazoles” (2006).
Values after ≈ are worked out from the molar mass of the structure shown.

What was measured:
[1] = test system: Mycobacterium tuberculosis; assay: Antituberculosis activity against INH resistant Mycobacterium tuberculosis H37Rv; type: functional
How it was run: (§1)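 Agar dilution on 7H11 plates with drug-susceptible and drug-resistant M. tuberculosis H37Rv strains grown in Middlebrook 7H9 broth. Frozen stocks (-80 °C) diluted to about 10⁶ CFU/mL and spotted with a multipoint inoculator onto drug-containing plates. Drugs dissolved in DMSO and serially diluted 2-fold in DMSO. Read-out: MIC.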

[2] = test system: Mycobacterium tuberculosis; assay: Antituberculosis activity against rifampicin resistant Mycobacterium tuberculosis H37Rv; type: functional; how it was run: as §1

C[C@]1(COc2ccc(N3CCOCC3)cc2)Cn2cc([N+](=O)[O-])nc2O1
MIC [1]: 0.78 µg/mL (≈ 2.16 µM)
MIC [2]: 0.39 µg/mL (≈ 1.08 µM)

COc1ccc(OC[C@@]2(C)Cn3cc([N+](=O)[O-])nc3O2)cc1
MIC [1]: 0.1 µg/mL (≈ 0.328 µM)
MIC [2]: 0.05 µg/mL (≈ 0.164 µM)

C[C@]1(COc2ccc(N3CCC(Oc4ccc(C(F)(F)F)cc4)CC3)cc2)Cn2cc([N+](=O)[O-])nc2O1
MIC [1]: 0.012 µg/mL (≈ 0.0231 µM)
MIC [2]: 0.006 µg/mL (≈ 0.0116 µM)

C[C@]1(COc2ccc(OC(F)(F)F)cc2)Cn2cc([N+](=O)[O-])nc2O1
MIC [1]: 0.39 µg/mL (≈ 1.09 µM)
MIC [2]: 0.2 µg/mL (≈ 0.557 µM)

C[C@]1(COc2ccccc2)Cn2cc([N+](=O)[O-])nc2O1
MIC [1]: 0.05 µg/mL (≈ 0.182 µM)
MIC [2]: 0.05 µg/mL (≈ 0.182 µM)

Cc1ccc(OC2CCN(c3ccc(OC[C@@]4(C)Cn5cc([N+](=O)[O-])nc5O4)cc3)CC2)cc1
MIC [1]: 0.39 µg/mL (≈ 0.84 µM)
MIC [2]: 0.39 µg/mL (≈ 0.84 µM)

C[C@]1(COc2ccc(N3CCC(Oc4ccccc4)CC3)cc2)Cn2cc([N+](=O)[O-])nc2O1
MIC [1]: 0.39 µg/mL (≈ 0.866 µM)
MIC [2]: 0.2 µg/mL (≈ 0.444 µM)

C[C@]1(COc2ccc(N3CC[S+]([O-])CC3)cc2)Cn2cc([N+](=O)[O-])nc2O1
MIC [1]: 6.25 µg/mL (≈ 15.9 µM)
MIC [2]: 6.25 µg/mL (≈ 15.9 µM)

C[C@]1(COc2ccc(N3CCC(Oc4cccc(OC(F)(F)F)c4)CC3)cc2)Cn2cc([N+](=O)[O-])nc2O1
MIC [1]: 0.024 µg/mL (≈ 0.0449 µM)
MIC [2]: 0.024 µg/mL (≈ 0.0449 µM)

C[C@]1(COc2ccc(N3CCC(Oc4ccc(Cl)cc4)CC3)cc2)Cn2cc([N+](=O)[O-])nc2O1
MIC [1]: 0.05 µg/mL (≈ 0.103 µM)
MIC [2]: 0.024 µg/mL (≈ 0.0495 µM)

C[C@]1(COc2ccc(N3CCCCC3)cc2)Cn2cc([N+](=O)[O-])nc2O1
MIC [1]: 0.39 µg/mL (≈ 1.09 µM)
MIC [2]: 0.39 µg/mL (≈ 1.09 µM)

COc1ccc(OC2CCN(c3ccc(OC[C@@]4(C)Cn5cc([N+](=O)[O-])nc5O4)cc3)CC2)cc1
MIC [1]: 0.39 µg/mL (≈ 0.812 µM)
MIC [2]: 0.2 µg/mL (≈ 0.416 µM)

C[C@]1(COc2ccc(N3CCC(Oc4ccc(F)cc4)CC3)cc2)Cn2cc([N+](=O)[O-])nc2O1
MIC [1]: 0.39 µg/mL (≈ 0.832 µM)
MIC [2]: 0.2 µg/mL (≈ 0.427 µM)

C[C@]1(COc2ccc(N3CCC(Oc4ccccc4OC(F)(F)F)CC3)cc2)Cn2cc([N+](=O)[O-])nc2O1
MIC [1]: 0.39 µg/mL (≈ 0.73 µM)
MIC [2]: 0.2 µg/mL (≈ 0.374 µM)

C[C@]1(COc2ccc(C(F)(F)F)cc2)Cn2cc([N+](=O)[O-])nc2O1
MIC [1]: 0.2 µg/mL (≈ 0.583 µM)
MIC [2]: 0.1 µg/mL (≈ 0.291 µM)

Cc1ccc(OC[C@@]2(C)Cn3cc([N+](=O)[O-])nc3O2)cc1
MIC [1]: 0.024 µg/mL (≈ 0.083 µM)
MIC [2]: 0.012 µg/mL (≈ 0.0415 µM)

C[C@]1(COc2ccc(N3CCSCC3)cc2)Cn2cc([N+](=O)[O-])nc2O1
MIC [1]: 0.39 µg/mL (≈ 1.04 µM)
MIC [2]: 0.2 µg/mL (≈ 0.531 µM)

C[C@]1(COc2ccc(Cl)cc2)Cn2cc([N+](=O)[O-])nc2O1
MIC [1]: 0.012 µg/mL (≈ 0.0387 µM)
MIC [2]: 0.006 µg/mL (≈ 0.0194 µM)

C[C@]1(COc2ccc(N3CCC(Oc4ccc(OC(F)(F)F)cc4)CC3)cc2)Cn2cc([N+](=O)[O-])nc2O1 [DELAMANID]
MIC [1]: 0.006 µg/mL (≈ 0.0112 µM)
MIC [2]: 0.006 µg/mL (≈ 0.0112 µM)
